Our source for the Ki and Selectivity ratio values is ChEMBL document CHEMBL1148743, “C1'-cycloalkyl side chain pharmacophore in tetrahydrocannabinols” (J Med Chem, 2007).

The target of one experiment is Cannabinoid receptor 2 (Mus musculus, UniProt P47936). As to the kind of experiment: Displacement of [3H]CP-55940 from CB2 receptor in mouse spleen membrane. The format is cell membranes. A digest of the protocol:
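CB2 sites are measured with membranes prepared from frozen mouse spleen. Binding is competition against tritiated CP-55,940, run in 96-well filter format, and IC50 values are taken from displacement. Filters are washed in buffer containing 0.5% BSA and counted by scintillation. Ki is the mean of three independent experiments, each run in duplicate.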

A further experiment deals with Cannabinoid receptor 1 (Rattus norvegicus, UniProt P20272). The experiment in a line: Displacement of [3H]CP-55940 from CB1 receptor in rat brain synaptosomal membrane. Type of experiment: cell membranes. A digest of the protocol: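 Rat forebrain synaptosomal membranes prepared from frozen brains serve as CB1 source. Binding is competition against tritiated CP-55,940, run in 96-well filter format, and IC50 values are taken from displacement. Filters are washed in buffer containing 0.5% BSA and counted by scintillation. Ki is the mean of three independent experiments, each run in duplicate.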
Cannabinoid receptor 1, sequence (P20272 whole entry): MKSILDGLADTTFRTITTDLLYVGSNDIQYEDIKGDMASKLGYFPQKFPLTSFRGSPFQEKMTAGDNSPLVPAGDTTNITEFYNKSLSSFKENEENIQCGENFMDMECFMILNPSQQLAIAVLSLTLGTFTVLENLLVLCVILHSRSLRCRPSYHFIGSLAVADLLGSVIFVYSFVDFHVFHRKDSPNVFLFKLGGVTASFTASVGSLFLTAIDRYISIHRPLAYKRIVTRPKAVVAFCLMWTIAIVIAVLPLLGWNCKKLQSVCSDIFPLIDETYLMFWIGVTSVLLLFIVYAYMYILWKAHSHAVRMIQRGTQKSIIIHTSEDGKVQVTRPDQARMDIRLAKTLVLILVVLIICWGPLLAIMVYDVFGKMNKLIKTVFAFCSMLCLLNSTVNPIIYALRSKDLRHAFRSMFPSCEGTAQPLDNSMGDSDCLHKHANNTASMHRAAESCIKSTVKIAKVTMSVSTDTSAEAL

Experiment [1] in a line: Selectivity for mouse CB2 receptor over rat CB1 receptor.

Cannabinoid receptor 2, sequence (P47936 whole entry): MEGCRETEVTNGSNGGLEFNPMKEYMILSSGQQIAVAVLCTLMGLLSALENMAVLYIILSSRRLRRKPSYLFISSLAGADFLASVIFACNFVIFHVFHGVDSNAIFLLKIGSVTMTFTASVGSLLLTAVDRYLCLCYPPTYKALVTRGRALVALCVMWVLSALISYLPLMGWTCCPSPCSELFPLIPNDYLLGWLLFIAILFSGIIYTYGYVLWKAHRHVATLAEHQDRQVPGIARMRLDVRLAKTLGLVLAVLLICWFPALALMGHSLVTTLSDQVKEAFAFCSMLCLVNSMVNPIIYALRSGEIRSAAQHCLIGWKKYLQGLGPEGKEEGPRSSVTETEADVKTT

As for `CCCCCCCc1cc(O)c2c(c1)OC(C)(C)[C@@H]1CC=C(C)C[C@@H]21`, the inhibitory constant (Ki) was found to be 20.8 nM on Cannabinoid receptor 2 and 8.8 nM at Cannabinoid receptor 1.

For `CCCC/C=C\C1(c2cc(O)c3c(c2)OC(C)(C)[C@@H]2CC=C(C)C[C@@H]32)CCC1`, the inhibition constant Ki on Cannabinoid receptor 2 came to 1.2 nM; at Cannabinoid receptor 1, 0.93 nM.

Consider `CCCC/C=C\C1(c2cc(O)c3c(c2)OC(C)(C)[C@@H]2CC=C(C)C[C@@H]32)CC1`, for which the inhibition constant (Ki) is 1.7 nM at Cannabinoid receptor 2 and 1.5 nM on Cannabinoid receptor 1.

For the compound `CCCCCCC1(c2cc(O)c3c(c2)OC(C)(C)[C@@H]2CC=C(C)C[C@@H]32)CCCCC1`, the results for the inhibition constant (Ki) on Cannabinoid receptor 2 and at Cannabinoid receptor 1 were 23.5 nM and 18.4 nM, respectively.

As for `CCCCCCCC1(c2cc(O)c3c(c2)OC(C)(C)[C@@H]2CC=C(C)C[C@@H]32)CCC1`, the Selectivity ratio in experiment [1] was 20. In addition, the figures for the inhibition constant Ki at Cannabinoid receptor 2 and at Cannabinoid receptor 1 were 52.3 nM and 2.7 nM, respectively.

As to `CCCCCCCC1(c2cc(O)c3c(c2)OC(C)(C)[C@@H]2CC=C(C)C[C@@H]32)CCCC1`, the Ki on Cannabinoid receptor 2 worked out at 45.5 nM; on Cannabinoid receptor 1, 9.9 nM.

As to `CCCC/C=C\C1(c2cc(O)c3c(c2)OC(C)(C)[C@@H]2CC=C(C)C[C@@H]32)CCCCC1`, the Ki stood at 4.9 nM at Cannabinoid receptor 2 and 3.9 nM at Cannabinoid receptor 1.

On to `CCCCCCCC1(c2cc(O)c3c(c2)OC(C)(C)[C@@H]2CC=C(C)C[C@@H]32)CCCCC1`, for which the values for the inhibitory constant (Ki) at Cannabinoid receptor 2 and on Cannabinoid receptor 1 were 143 nM and 13.6 nM, respectively.

As for `CCCC/C=C\C1(c2cc(O)c3c(c2)OC(C)(C)[C@@H]2CC=C(C)C[C@@H]32)CCCC1` (relative stereo), the inhibitory constant (Ki) on Cannabinoid receptor 2 worked out at 1.8 nM; at Cannabinoid receptor 1 it was 0.72 nM.

As to `CCCCCCC1(c2cc(O)c3c(c2)OC(C)(C)[C@@H]2CC=C(C)C[C@@H]32)CCC1`, the Selectivity ratio in experiment [1] turned out to be 8. Further, the figures for the Ki at Cannabinoid receptor 2 and at Cannabinoid receptor 1 were 11.5 nM and 1.5 nM, respectively.

As to `CCCCCCCC1(c2cc(O)c3c(c2)OC(C)(C)[C@@H]2CC=C(C)C[C@@H]32)CC1` (relative stereo), the Ki amounted to 4.2 nM on Cannabinoid receptor 2 and 0.48 nM on Cannabinoid receptor 1.
